Test results: ChEMBL document CHEMBL1122419, “alpha-Adrenergic activities of some substituted 2-(aminomethyl)imidazolines” (J Med Chem, 1983)

How the values were obtained:
[1] = molecular target: T1, Adrenergic receptor alpha-1 (Rattus norvegicus, UniProt P15823+P23944+P43140); assay: Agonist activity against alpha-1 adrenergic receptor from rat vas deferens; format: functional
T1 sequence (P15823 whole entry): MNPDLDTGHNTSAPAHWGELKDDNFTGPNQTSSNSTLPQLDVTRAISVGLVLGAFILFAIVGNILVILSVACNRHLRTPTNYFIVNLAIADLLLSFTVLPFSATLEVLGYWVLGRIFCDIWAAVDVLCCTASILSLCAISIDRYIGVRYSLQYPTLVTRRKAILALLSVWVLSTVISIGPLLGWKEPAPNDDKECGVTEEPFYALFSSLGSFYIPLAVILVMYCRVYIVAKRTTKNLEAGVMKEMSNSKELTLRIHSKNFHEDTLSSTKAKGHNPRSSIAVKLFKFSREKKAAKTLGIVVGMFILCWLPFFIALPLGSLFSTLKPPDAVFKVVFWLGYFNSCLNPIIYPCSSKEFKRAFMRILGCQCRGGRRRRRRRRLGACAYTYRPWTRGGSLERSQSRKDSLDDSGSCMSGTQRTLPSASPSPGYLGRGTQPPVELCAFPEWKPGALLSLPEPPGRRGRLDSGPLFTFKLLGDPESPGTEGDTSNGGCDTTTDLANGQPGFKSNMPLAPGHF
T1 sequence (P23944 whole entry): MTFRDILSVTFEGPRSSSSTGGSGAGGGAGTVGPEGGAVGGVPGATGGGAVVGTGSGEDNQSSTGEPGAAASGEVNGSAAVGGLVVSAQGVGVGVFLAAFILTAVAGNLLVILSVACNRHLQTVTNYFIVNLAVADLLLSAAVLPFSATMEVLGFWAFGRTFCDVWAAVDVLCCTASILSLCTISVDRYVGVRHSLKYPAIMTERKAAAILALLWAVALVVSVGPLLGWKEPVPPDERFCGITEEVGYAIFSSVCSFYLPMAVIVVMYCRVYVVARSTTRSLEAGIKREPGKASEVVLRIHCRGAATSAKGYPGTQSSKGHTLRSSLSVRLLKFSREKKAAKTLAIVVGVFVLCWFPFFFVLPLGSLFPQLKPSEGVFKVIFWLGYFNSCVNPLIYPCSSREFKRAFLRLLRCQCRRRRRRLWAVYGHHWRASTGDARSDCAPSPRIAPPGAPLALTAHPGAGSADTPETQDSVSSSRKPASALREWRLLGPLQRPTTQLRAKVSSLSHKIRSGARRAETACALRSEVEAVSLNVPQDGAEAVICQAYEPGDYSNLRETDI
T1 sequence (P43140 whole entry): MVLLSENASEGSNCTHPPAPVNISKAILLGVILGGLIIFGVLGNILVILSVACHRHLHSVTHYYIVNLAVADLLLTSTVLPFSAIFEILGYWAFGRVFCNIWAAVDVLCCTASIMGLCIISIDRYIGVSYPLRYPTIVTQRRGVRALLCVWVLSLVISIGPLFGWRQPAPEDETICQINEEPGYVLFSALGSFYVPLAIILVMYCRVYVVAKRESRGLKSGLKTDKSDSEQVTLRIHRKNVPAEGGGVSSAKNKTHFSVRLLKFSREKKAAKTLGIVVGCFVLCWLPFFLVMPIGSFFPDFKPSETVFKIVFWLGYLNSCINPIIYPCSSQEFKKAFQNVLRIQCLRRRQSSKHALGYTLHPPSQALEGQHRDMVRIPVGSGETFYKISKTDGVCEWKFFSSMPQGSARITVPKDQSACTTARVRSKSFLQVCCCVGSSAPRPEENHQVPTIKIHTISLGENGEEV

[2] = molecular target: T2, Adrenergic receptor alpha-2 (Rattus norvegicus, UniProt P22086+P19328+P22909); assay: Agonistic activity against alpha alpha-2 adrenergic receptor in isolated, field -simulated vas deferens from rats; format: functional
T2 sequence (P22086 whole entry): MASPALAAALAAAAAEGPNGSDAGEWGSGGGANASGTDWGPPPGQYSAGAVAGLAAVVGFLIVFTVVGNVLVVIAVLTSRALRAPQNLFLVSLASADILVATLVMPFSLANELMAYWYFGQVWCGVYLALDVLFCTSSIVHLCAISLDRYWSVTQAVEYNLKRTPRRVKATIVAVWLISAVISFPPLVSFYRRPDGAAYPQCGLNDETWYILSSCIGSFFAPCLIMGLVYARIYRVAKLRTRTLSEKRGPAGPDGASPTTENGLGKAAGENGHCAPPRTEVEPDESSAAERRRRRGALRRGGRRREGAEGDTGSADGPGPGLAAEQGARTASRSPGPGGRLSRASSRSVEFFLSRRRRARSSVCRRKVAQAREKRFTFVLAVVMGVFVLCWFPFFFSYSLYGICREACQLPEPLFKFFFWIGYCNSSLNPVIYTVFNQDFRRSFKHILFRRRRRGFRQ
T2 sequence (P19328 whole entry): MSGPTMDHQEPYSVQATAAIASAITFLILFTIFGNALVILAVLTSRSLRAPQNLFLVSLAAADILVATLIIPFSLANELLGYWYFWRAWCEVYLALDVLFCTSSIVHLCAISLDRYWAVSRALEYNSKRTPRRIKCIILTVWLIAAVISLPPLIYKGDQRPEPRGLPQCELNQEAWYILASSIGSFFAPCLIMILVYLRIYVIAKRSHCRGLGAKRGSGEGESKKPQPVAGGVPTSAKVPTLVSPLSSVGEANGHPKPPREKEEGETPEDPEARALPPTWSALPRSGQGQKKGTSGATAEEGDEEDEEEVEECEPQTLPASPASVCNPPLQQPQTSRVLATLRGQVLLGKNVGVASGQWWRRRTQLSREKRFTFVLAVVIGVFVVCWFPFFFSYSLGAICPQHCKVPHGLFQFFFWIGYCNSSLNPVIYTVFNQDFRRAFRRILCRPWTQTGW
T2 sequence (P22909 whole entry): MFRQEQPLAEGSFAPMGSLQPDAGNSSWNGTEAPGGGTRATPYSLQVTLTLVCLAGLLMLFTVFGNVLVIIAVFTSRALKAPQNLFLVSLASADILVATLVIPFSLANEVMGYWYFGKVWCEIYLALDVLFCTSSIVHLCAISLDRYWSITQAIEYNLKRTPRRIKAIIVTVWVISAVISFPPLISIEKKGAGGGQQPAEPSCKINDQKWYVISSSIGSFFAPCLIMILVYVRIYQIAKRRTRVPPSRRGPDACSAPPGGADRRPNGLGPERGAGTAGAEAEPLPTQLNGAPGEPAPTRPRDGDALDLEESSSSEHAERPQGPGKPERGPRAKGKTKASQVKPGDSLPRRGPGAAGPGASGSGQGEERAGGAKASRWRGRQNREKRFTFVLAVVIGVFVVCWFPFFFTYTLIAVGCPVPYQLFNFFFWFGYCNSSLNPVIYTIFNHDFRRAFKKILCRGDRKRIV

[3] = molecular target: T3, Alpha-2A adrenergic receptor (Bos taurus, UniProt Q28838); assay: Binding affinity against alpha-2 adrenergic receptor from calf cerebral cortex, using [3H]clonidine as the radioligand; format: tissue-based
T3 sequence (Q28838 whole entry): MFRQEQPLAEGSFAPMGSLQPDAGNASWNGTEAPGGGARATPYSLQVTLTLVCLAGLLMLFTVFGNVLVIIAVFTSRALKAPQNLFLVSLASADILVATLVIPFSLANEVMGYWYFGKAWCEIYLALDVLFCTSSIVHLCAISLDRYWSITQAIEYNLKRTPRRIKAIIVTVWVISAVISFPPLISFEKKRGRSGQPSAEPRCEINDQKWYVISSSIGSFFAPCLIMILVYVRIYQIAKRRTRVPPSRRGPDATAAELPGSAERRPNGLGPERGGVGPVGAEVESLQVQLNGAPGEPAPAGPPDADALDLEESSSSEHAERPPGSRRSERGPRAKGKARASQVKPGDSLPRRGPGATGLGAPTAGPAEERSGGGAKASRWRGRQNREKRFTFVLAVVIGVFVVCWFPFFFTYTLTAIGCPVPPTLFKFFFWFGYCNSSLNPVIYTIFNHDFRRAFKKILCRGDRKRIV

[4] = molecular target: Adrenergic receptor alpha-2 (Rattus norvegicus) (UniProt P22086+P19328+P22909); assay: Clonidine antagonistic activity against alpha-2 adrenergic receptor in isolated, field -simulated vas deferens from rats; format: functional
Outline: (§1)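 Field-stimulated vas deferens from Sprague-Dawley rats (250-350 g). pA2 estimated from one or two test-compound concentrations, with at least three tissues per concentration. Agonist challenged was clonidine for α2 and methoxamine for α1.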

[5] = molecular target: T2, Adrenergic receptor alpha-2; assay: Agonistic activity against alpha-2 adrenergic receptor in isolated, field -simulated vas deferens from rats; format: functional
Outline: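 Field-stimulated vas deferens from Sprague-Dawley rats (250-350 g), pretreated with prazosin (78 nM). α2 agonism scored as inhibition of stimulation-induced contractions. […] Agonist activity confirmed by complete reversal of the inhibition by rauwolscine (280 nM).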

[6] = molecular target: T1, Adrenergic receptor alpha-1; assay: Methoxamine antagonistic activity against alpha-1 adrenergic receptor in isolated, field -simulated vas deferens from rats; format: functional, tissue-based; outline: as §1

Structure (SMILES) | EC50 [1] [µM] | EC50 [2] [µM] | Ki [3] [µM] | pA2 [4] | EC50 [5] [µM] | pA2 [6]
Oc1cccc(NCC2=NCCN2)c1 | 0.061 | 0.074 | 0.0071 | – | – | –
Cc1ccc(N(CC2=NCCN2)c2cccc(O)c2)cc1 | – | – | – | 7.8 | – | –
CCN(CC1=NCCN1)c1ccc(C)cc1 | 1.6 | > 1 | 0.014 | 7.1 | – | –
Cc1ccc(NCC2=NCCN2)cc1 | 0.34 | > 2 | 0.014 | 5.6 | – | –
Cc1ccc(N(CC2=NCCN2)c2ccccc2)cc1 | > 1 | > 1 | – | 7.5 | – | 7.6

The next lines start with the values.

EC50 [1] [µM] | EC50 [2] [µM] | Ki [3] [µM] | pA2 [4] | EC50 [5] [µM] | pA2 [6] | Structure (SMILES)
0.05 | – | – | – | 0.053 | – | Clc1ccccc1NCC1=NCCN1
> 1 | > 1 | 0.07 | 6.5 | – | 6 | Cc1ccc(N(CC2=NCCN2)C2CCCCC2)cc1
0.3 | > 2 | 0.0033 | 7 | – | – | Cc1ccc(N(C)CC2=NCCN2)cc1
